For assay [1], the system named is Escherichia coli. The assay can be described thus: Antibacterial activity against Escherichia coli K-12 in M9 minimal media in presence of folate precursor PABA by turbidometric method. Format: functional.
In assay [2] the test system is Escherichia coli. Nature of the assay: Antibacterial activity against Escherichia coli K-12 in M9 minimal media by turbidometric method. It counts as functional.
Assay [3] relates to Escherichia coli. Nature of the assay: Antibacterial activity against Escherichia coli K-12 in M9 minimal media in presence of methionine by turbidometric method. Format: functional.
Assay [4] deals with T1, Dihydropteroate synthase (Bacillus anthracis, UniProt Q81VW8).
T1 sequence (Q81VW8 whole entry): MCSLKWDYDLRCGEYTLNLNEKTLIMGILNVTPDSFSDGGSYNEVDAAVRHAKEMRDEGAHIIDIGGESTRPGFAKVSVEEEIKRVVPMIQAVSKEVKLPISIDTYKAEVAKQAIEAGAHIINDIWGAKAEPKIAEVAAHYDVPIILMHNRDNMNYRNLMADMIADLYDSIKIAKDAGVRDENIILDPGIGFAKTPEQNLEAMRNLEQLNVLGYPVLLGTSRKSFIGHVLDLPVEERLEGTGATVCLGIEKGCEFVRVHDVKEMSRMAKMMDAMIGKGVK
Nature of the assay: Inhibition of fluorescein-labeled probe binding to Bacillus anthracis N-terminal His-tagged DHPS incubated for 1 hr in presence of sodium pyrophosphate by fluorescence polarization assay. Summed up: (§1)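 Competition binding of test compounds against a probe on B. anthracis DHPS, read by fluorescence polarization as displacement of the probe; run without added pyrophosphate or with 2 mM sodium pyrophosphate, the DHPS reaction byproduct, to confirm site-specific binding; IC50 values derived from probe displacement.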
For orientation: In fluorescence polarisation assays a small probe gives low polarisation when free and higher when bound to something large.

Assay [5] has as its target T1, Dihydropteroate synthase. The assay can be described thus: Inhibition of fluorescein-labeled probe binding to Bacillus anthracis N-terminal His-tagged DHPS incubated for 1 hr by fluorescence polarization assay. Summed up:
as §1

From ChEMBL document CHEMBL3826895, “Pterin-sulfa conjugates as dihydropteroate synthase inhibitors and antibacterial agents” (Bioorg Med Chem Lett, 2016) come the findings set out here.

In brackets after ≈: the same amount, converted by molar mass. Bounds are passed on as bounds.

The term MIC denotes the lowest concentration found to suppress growth. Regarding `CC1(C)S[C@@H]2[C@H](NC(=O)[C@H](N)c3ccccc3)C(=O)N2[C@H]1C(=O)O` [AMPICILLIN], the MIC in the assay on Escherichia coli [1] is 2 µM; against Escherichia coli [2], 1.58 µM (≈ 0.552 µg/mL); in the assay on Escherichia coli [3], 2.1 µM.

As usually defined, the IC50 is the concentration that inhibits the measured activity by half. With `CC(=O)NS(=O)(=O)c1ccc(NCc2cnc3nc(N)[nH]c(=O)c3n2)cc1`, the MIC in the assay on Escherichia coli [1] is more than 514 µM; in the assay with Escherichia coli [2], 136 µM (≈ 53 µg/mL); in the assay on Escherichia coli [3], more than 200 µM. Moreover, the values for the concentration for half-maximal inhibition (IC50) on Dihydropteroate synthase [4] and on Dihydropteroate synthase [5] were 17.1 µM and 18.6 µM, respectively.

As to `COc1cc(NS(=O)(=O)c2ccc(NCc3cnc4nc(N)[nH]c(=O)c4n3)cc2)nc(OC)n1`, the MIC is more than 412 µM with Escherichia coli [1], 17.2 µM (≈ 8.35 µg/mL) against Escherichia coli [2] and 86 µM in the assay with Escherichia coli [3]. Also, the IC50 at Dihydropteroate synthase [4] stood at 1.9 µM; on Dihydropteroate synthase [5], 26.8 µM.

In the case of `CC(=O)Nc1nc2ncc(CNc3ccc(S(=O)(=O)Nc4ccccn4)cc3)nc2c(=O)[nH]1`, the figures for the MIC with Escherichia coli [1], in the assay on Escherichia coli [2] and in the assay on Escherichia coli [3] were 669 µM, 2.7 µM (≈ 1.26 µg/mL) and 6.3 µM, respectively.

For the compound `COc1ncnc(NS(=O)(=O)c2ccc(NCc3cnc4nc(NC(C)=O)[nH]c(=O)c4n3)cc2)c1OC`, the figures for the MIC in the assay on Escherichia coli [1], in the assay on Escherichia coli [2] and in the assay on Escherichia coli [3] were more than 644 µM, 3.8 µM (≈ 2 µg/mL) and 10.1 µM, respectively.

On to `O=C(N[C@H](CO)[C@H](O)c1ccc([N+](=O)[O-])cc1)C(Cl)Cl` [CHLORAMPHENICOL], for which the MIC in the assay on Escherichia coli [1] is 9.7 µM; with Escherichia coli [2] it was 8.5 µM (≈ 2.75 µg/mL); in the assay with Escherichia coli [3], 9.7 µM.

Take `CC(=O)Nc1nc2ncc(CNc3ccc(S(=O)(=O)c4ccc(N)cc4)cc3)nc2c(=O)[nH]1`: the results for the MIC in the assay on Escherichia coli [1], in the assay with Escherichia coli [2] and in the assay with Escherichia coli [3] were more than 934 µM, 25 µM (≈ 11.6 µg/mL) and 50 µM, respectively.

In the case of `Cc1noc(NS(=O)(=O)c2ccc(NCc3cnc4nc(N)[nH]c(=O)c4n3)cc2)c1C`, the MIC is more than 412 µM in the assay on Escherichia coli [1], 28.3 µM (≈ 12.5 µg/mL) against Escherichia coli [2] and 47 µM in the assay on Escherichia coli [3]. For the same compound, the IC50 at Dihydropteroate synthase [4] is 8.1 µM; on Dihydropteroate synthase [5], 22.5 µM.

For `COc1cc(Cc2cnc(N)nc2N)cc(OC)c1OC` [TRIMETHOPRIM], the results for the MIC in the assay with Escherichia coli [1], in the assay on Escherichia coli [2] and with Escherichia coli [3] were 1.4 µM, 1.7 µM (≈ 0.494 µg/mL) and 0.7 µM, respectively.

For `CC(=O)Nc1nc2ncc(CNc3ccc(S(=O)(=O)NC(C)=O)cc3)nc2c(=O)[nH]1`, the MIC in the assay on Escherichia coli [1] was more than 934 µM; against Escherichia coli [2], 22 µM (≈ 9.49 µg/mL); in the assay on Escherichia coli [3], 58 µM.

For `CC(=O)Nc1nc2ncc(CNc3ccc(S(=O)(=O)Nc4cc(C)on4)cc3)nc2c(=O)[nH]1`, the MIC was found to be 263 µM in the assay on Escherichia coli [1], 0.8 µM (≈ 0.376 µg/mL) against Escherichia coli [2] and 1.5 µM with Escherichia coli [3].

Turning to `COc1cc(NS(=O)(=O)c2ccc(NCc3cnc4nc(NC(C)=O)[nH]c(=O)c4n3)cc2)nc(OC)n1`, the MIC in the assay on Escherichia coli [1] amounted to 537 µM; with Escherichia coli [2], 1.6 µM (≈ 0.844 µg/mL); in the assay on Escherichia coli [3] it was 3.4 µM.

Consider `CC(=O)Nc1nc2ncc(CNc3ccc(S(=O)(=O)Nc4ncccn4)cc3)nc2c(=O)[nH]1`, for which the MIC in the assay on Escherichia coli [1] came out at 666 µM; in the assay on Escherichia coli [2], 1.6 µM (≈ 0.748 µg/mL); in the assay on Escherichia coli [3] it was 6.2 µM.

As for `Nc1nc2ncc(CNc3ccc(S(=O)(=O)Nc4ncccn4)cc3)nc2c(=O)[nH]1`, the MIC with Escherichia coli [1] was more than 470 µM; against Escherichia coli [2] it was 17.1 µM (≈ 7.27 µg/mL); with Escherichia coli [3], 78 µM. The IC50 at Dihydropteroate synthase [4] was 9.4 µM; at Dihydropteroate synthase [5], 19.3 µM.

Consider `Cc1cc(NS(=O)(=O)c2ccc(NCc3cnc4nc(N)[nH]c(=O)c4n3)cc2)no1`, for which the minimum inhibitory concentration (MIC) was 467 µM in the assay with Escherichia coli [1], 10.9 µM (≈ 4.67 µg/mL) against Escherichia coli [2] and 29 µM with Escherichia coli [3]. Further, the IC50 on Dihydropteroate synthase [4] was determined as 3.4 µM; at Dihydropteroate synthase [5], 20.6 µM.

`Nc1nc2ncc(CNc3ccc(S(=O)(=O)Nc4ccccn4)cc3)nc2c(=O)[nH]1`: the results for the MIC in the assay with Escherichia coli [1], in the assay with Escherichia coli [2] and with Escherichia coli [3] were more than 471 µM, 29.5 µM (≈ 12.5 µg/mL) and 98 µM, respectively. Besides, the results for the IC50 on Dihydropteroate synthase [4] and on Dihydropteroate synthase [5] were 2.5 µM and more than 62.5 µM, respectively.

As to `COc1ncnc(NS(=O)(=O)c2ccc(NCc3cnc4nc(N)[nH]c(=O)c4n3)cc2)c1OC`, the MIC is more than 412 µM in the assay on Escherichia coli [1], 34.3 µM (≈ 16.7 µg/mL) against Escherichia coli [2] and 172 µM in the assay with Escherichia coli [3]. In addition, the IC50 came to 11.5 µM at Dihydropteroate synthase [4] and 15.2 µM on Dihydropteroate synthase [5].

In the case of `Nc1ccc(S(=O)(=O)c2ccc(NCc3cnc4nc(N)[nH]c(=O)c4n3)cc2)cc1`, the MIC was found to be 236 µM with Escherichia coli [1], 197 µM (≈ 83.4 µg/mL) against Escherichia coli [2] and 236 µM in the assay with Escherichia coli [3]. Further, the IC50 on Dihydropteroate synthase [4] came to 11.3 µM; on Dihydropteroate synthase [5] it was 17.8 µM.

As to `CC(=O)Nc1nc2ncc(CNc3ccc(S(=O)(=O)Nc4onc(C)c4C)cc3)nc2c(=O)[nH]1`, the MIC in the assay on Escherichia coli [1] is 249 µM; in the assay with Escherichia coli [2], 1.5 µM (≈ 0.727 µg/mL); in the assay with Escherichia coli [3] it was 5.9 µM.
